In ChEMBL document CHEMBL1177648, “Synthesis and anti breast cancer activity of biphenyl based chalcones” (Bioorg Med Chem, 2010):

Tests used:
HEK293 = assay: Cytotoxicity against HEK293 cells after 24 hrs by MTT assay; type: cell-based, Homo sapiens
Procedure, shortened: (§1)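 Cells seeded at 1 × 10⁴/well in DMEM with 10% FBS and held 24 h at 37 °C in CO₂. Compounds diluted in culture medium and incubated 24 h. Medium removed, MTT (5 mg/ml) added for 4 h, formazan dissolved in DMSO, absorbance read at 540 nm. Viability given as percent of untreated cells.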

MCF7 = assay: Cytotoxicity against human MCF7 cells after 24 hrs by MTT assay; type: functional, cell-based; procedure, shortened: as §1
HeLa = assay: Cytotoxicity against human HeLa cells after 24 hrs by MTT assay; type: functional, cell-based; procedure, shortened: as §1
MDA-MB-231 = assay: Cytotoxicity against human MDA-MB-231 cells after 24 hrs by MTT assay; type: functional, cell-based; procedure, shortened: as §1
[1] = Homo sapiens, MCF7, 24 h, read-out: IC50
[2] = Homo sapiens, MDA-MB-231, 24 h, read-out: IC50
[3] = Homo sapiens, HEK293, 24 h, read-out: IC50
[4] = Homo sapiens, HeLa, 24 h, read-out: IC50

| Structure (SMILES) | IC50 (HEK293; hek293) | IC50 (MCF7; mcf7) | IC50 (HeLa; hela) | IC50 (MDA-MB-231; mda-mb-231) | IC50 (MCF7; [1]) | IC50 (MDA-MB-231; [2]) | IC50 (HEK293; [3]) | IC50 (HeLa; [4]) |
| --- | --- | --- | --- | --- | --- | --- | --- | --- |
| COc1ccc(/C=C/C(=O)c2c(C)cc(O)c(C(=O)/C=C/c3ccc(OC)cc3)c2-c2ccccc2)cc1 | Not Active | Not Active | Not Active | Not Active | – | – | – | – |
| Cc1cc(O)c(C(=O)/C=C/c2ccccc2)c(-c2ccc(OCc3ccccc3)cc2)c1C(=O)/C=C/c1ccccc1 | Not Active | Not Active | Not Active | Not Active | – | – | – | – |
| Cc1cc(O)c(C(=O)/C=C/c2ccc(Cl)cc2)c(-c2ccc(Cl)cc2)c1C(=O)/C=C/c1ccc(Cl)cc1 | Not Active | – | Not Active | – | 28 µM | 30 µM | – | – |
| COc1ccc(/C=C/C(=O)c2c(C)cc(O)c(C(=O)/C=C/c3ccc(OC)c(OC)c3)c2-c2ccc(OCc3ccccc3)cc2)cc1OC | – | – | Not Active | – | 30 µM | 22 µM | 30 µM | – |
| Cc1cc(O)c(C(=O)/C=C/c2ccc3ccccc3c2)c(-c2ccc(Cl)cc2)c1C(=O)/C=C/c1ccc2ccccc2c1 | Not Active | Not Active | Not Active | Not Active | – | – | – | – |
| Cc1cc(O)c(C(=O)/C=C/c2ccc(Cl)cc2)c(-c2ccccc2)c1C(=O)/C=C/c1ccc(Cl)cc1 | – | – | – | – | 10 µM | 7.9 µM | 10 µM | 30 µM |
| Cc1cc(O)c(C(=O)/C=C/c2ccc(F)cc2)c(-c2ccc(Br)cc2)c1C(=O)/C=C/c1ccc(F)cc1 | – | – | Not Active | – | 20 µM | 22.3 µM | 20 µM | – |
| Cc1cc(O)c(C(=O)/C=C/c2ccc(F)cc2)c(-c2ccccc2)c1C(=O)/C=C/c1ccc(F)cc1 | Not Active | – | – | – | 20 µM | 20 µM | – | 30 µM |
| Cc1cc(O)c(C(=O)/C=C/c2ccc(Br)cc2)c(-c2ccc(Br)cc2)c1C(=O)/C=C/c1ccc(Br)cc1 | – | – | – | – | 15 µM | 18 µM | 30 µM | 30 µM |
| Cc1cc(O)c(C(=O)/C=C/c2ccc(F)cc2)c(-c2ccc(OCc3ccccc3)cc2)c1C(=O)/C=C/c1ccc(F)cc1 | – | – | – | – | 28 µM | 15 µM | 30 µM | 25 µM |
| Cc1cc(O)c(C(=O)/C=C/c2ccc(Br)cc2)c(-c2ccc(OCc3ccccc3)cc2)c1C(=O)/C=C/c1ccc(Br)cc1 | – | – | Not Active | – | 30 µM | 30 µM | 20 µM | – |
| Cc1cc(O)c(C(=O)/C=C/c2cccc3ccccc23)c(-c2ccc(Cl)cc2)c1C(=O)/C=C/c1cccc2ccccc12 | – | – | Not Active | – | 30 µM | 30 µM | 30 µM | – |
| CC/C(=C(\c1ccccc1)c1ccc(OCCN(C)C)cc1)c1ccccc1 [TAMOXIFEN] | – | – | – | – | 8.9 µM | 10 µM | 10 µM | 12.5 µM |
| Cc1cc(O)c(C(=O)/C=C/c2ccc3ccccc3c2)c(-c2ccccc2)c1C(=O)/C=C/c1ccc2ccccc2c1 | Not Active | – | Not Active | – | 31.5 µM | 30 µM | – | – |
| Cc1cc(O)c(C(=O)/C=C/c2ccc(OCc3ccccc3)cc2)c(-c2ccc(OCc3ccccc3)cc2)c1C(=O)/C=C/c1ccc(OCc2ccccc2)cc1 | – | – | Not Active | – | 26 µM | 20 µM | 30 µM | – |
